The source of these data is ChEMBL document CHEMBL4257519, “Generation of a long-acting fusion inhibitor against HIV-1” (Medchemcomm, 2018).

Where a SMILES comes first, the peptide text is derived from it. Bridges are numbered along the chain shown (N, C = ends). [ ]: non-standard residue; d: D form. S5 = C=CCCC[C@](C)(N)C(=O)O

One may read the IC50 as the midpoint of a concentration-inhibition curve. As usually defined, the half-life is the time needed for the level to fall by half in the phase considered.

The test system of series [1] is Human immunodeficiency virus 1. The experiment in a line: Antiviral activity against HIV-1 subtype B JRFL pseudovirus assessed as inhibition of viral infection in Ghost (3)X4/R5 cells after 48 hrs by Bright-Glo luciferase reporter gene assay. The series is classed as functional, organism-based, HIV-1 group M. The settings on record: Human immunodeficiency virus 1, JRFL. Summed up: (§1)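 Single-round env-pseudotyped luciferase reporter viruses were made in HEK293T cells with the pNL4-3.Luc.R-E backbone. Ghost(3)X4/R5 target cells (CD4, CXCR4, CCR5) were grown in DMEM with 10% heat-inactivated FBS at 37 °C, 5% CO2. Peptides in 3-fold dilutions were preincubated with 100 TCID50 of virus for 1 h at room temperature. The mixture was added at 10^4 cells/well for 48 h at 37 °C. IC50 came from a variable-slope dose-response fit of luciferase reduction versus controls.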
(In general: In a reporter assay the amount or activity of a reporter protein is the signal.)

In series [2] the test system is Human immunodeficiency virus 1. Put plainly: Antiviral activity against HIV-1 subtype B SF162 pseudovirus assessed as inhibition of viral infection in Ghost (3)X4/R5 cells after 48 hrs by Bright-Glo luciferase reporter gene assay. The class given is functional, organism-based. The settings on record: Human immunodeficiency virus 1, SF162 ISOLATE. Summed up: as §1

For series [3], the system named is Human immunodeficiency virus 1. The experiment in a line: Antiviral activity against HIV1 subtype BC CNE15 pseudovirus assessed as inhibition of viral infection in Ghost (3)X4/R5 cells after 48 hrs by Bright-Glo luciferase reporter gene assay. The series is classed as functional, organism-based. The settings on record: Human immunodeficiency virus 1, subtype BC CNE15, 48 h. Summed up: as §1

The subject of series [4] is Human immunodeficiency virus 1. Put plainly: Antiviral activity against HIV1 subtype CRF01_AE CNE5 pseudovirus assessed as inhibition of viral infection in Ghost (3)X4/R5 cells after 48 hrs by Bright-Glo luciferase reporter gene assay. The class given is functional, organism-based, HIV-1 CRF01_AE. The settings on record: Human immunodeficiency virus 1, CNE5, 48 h. The essentials:
as §1

The test system of series [5] is chymotrypsin. The experiment in a line: Drug metabolism assessed as chymotrypsin (unknown origin)-mediated compound degradation by measuring compound half life at 25 uM by HPLC analysis. The class given is ADME, Homo sapiens. Summed up: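 Peptide stock was 1 mM in DMSO, diluted into 50 mM PBS pH 7.4 containing chymotrypsin (0.5 ng/μL) and 50 mM CaCl2. Digestion ran at 30 °C. Remaining peptide was monitored by reversed-phase HPLC on a C4 column at 1.0 mL/min, acetonitrile/water with 0.1% TFA.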

Series [6] concerns Human immunodeficiency virus 1. Put plainly: Antiviral activity against HIV1 subtype B' CNE6 pseudovirus assessed as inhibition of viral infection in Ghost (3)X4/R5 cells after 48 hrs by Bright-Glo luciferase reporter gene assay. The series is classed as functional, organism-based. Conditions: Human immunodeficiency virus 1, subtype B' CNE6, 48 h. Summed up:
as §1

For series [7], the system named is Human immunodeficiency virus 1. The experiment in a line: Antiviral activity against HIV1 subtype B' CNE11 pseudovirus assessed as inhibition of viral infection in Ghost (3)X4/R5 cells after 48 hrs by Bright-Glo luciferase reporter gene assay. The class given is functional, organism-based. Conditions: Human immunodeficiency virus 1, subtype B' CNE11, 48 h. Summed up:
as §1

For series [8], the system named is Human immunodeficiency virus 1. The experiment in a line: Antiviral activity against HIV1 subtype BC CNE30 pseudovirus assessed as inhibition of viral infection in Ghost (3)X4/R5 cells after 48 hrs by Bright-Glo luciferase reporter gene assay. The series is classed as functional, organism-based. The settings on record: Human immunodeficiency virus 1, subtype BC CNE30, 48 h. Summed up:
as §1

Series [9] concerns Human immunodeficiency virus 1. Put plainly: Antiviral activity against HIV-1 subtype B HXB2 pseudovirus assessed as inhibition of viral infection in Ghost (3)X4/R5 cells after 48 hrs by Bright-Glo luciferase reporter gene assay. The series is classed as functional, organism-based. The settings on record: Human immunodeficiency virus 1, M:B_HXB2R. Summed up:
as §1

In series [10] the test system is Human immunodeficiency virus 1. The experiment in a line: Antiviral activity against HIV1 subtype CRF01_AE CNE55 pseudovirus assessed as inhibition of viral infection in Ghost (3)X4/R5 cells after 48 hrs by Bright-Glo luciferase reporter gene assay. The settings on record: Human immunodeficiency virus 1, CNE55, 48 h. The series is classed as functional, organism-based, HIV-1 CRF01_AE. Summed up: as §1

In series [11] the test system is Human immunodeficiency virus 1. Put plainly: Resistance index, ratio of IC50 for inhibition of gp41 D36G mutant-mediated T20-resistant HIV1 NL4-3 viral infection in Ghost (3)X4/R5 cells to IC50 for inhibition of gp41-mediated HIV1 NL4-3 infection in Ghost (3)X4/R5 cells. The class given is cell-based.
Series [12] has as its system Human immunodeficiency virus 1. Put plainly: Resistance index, ratio of IC50 for inhibition of gp41 V38A mutant-mediated T20-resistant HIV1 NL4-3 viral infection in Ghost (3)X4/R5 cells to IC50 for inhibition of gp41-mediated HIV1 NL4-3 infection in Ghost (3)X4/R5 cells. The class given is cell-based.
Series [13] deals with Human immunodeficiency virus 1. Put plainly: Resistance index, ratio of IC50 for inhibition of gp41 G36S/V38M double mutant-mediated T20-resistant HIV1 NL4-3 viral infection in Ghost (3)X4/R5 cells to IC50 for inhibition of gp41-mediated HIV1 NL4-3 infection in Ghost (3)X4/R5 cells. The class given is cell-based.
Series [14] concerns Human immunodeficiency virus 1. The experiment in a line: Resistance index, ratio of IC50 for inhibition of gp41 I37T/N43K double mutant-mediated T20-resistant HIV1 NL4-3 viral infection in Ghost (3)X4/R5 cells to IC50 for inhibition of gp41-mediated HIV1 NL4-3 infection in Ghost (3)X4/R5 cells. The series is classed as cell-based.
For series [15], the system named is Human immunodeficiency virus 1. Put plainly: Resistance index, ratio of IC50 for inhibition of gp41 V38M mutant-mediated T20-resistant HIV1 NL4-3 viral infection in Ghost (3)X4/R5 cells to IC50 for inhibition of gp41-mediated HIV1 NL4-3 infection in Ghost (3)X4/R5 cells. The class given is cell-based.
Series [16] deals with Human immunodeficiency virus 1. The experiment in a line: Resistance index, ratio of IC50 for inhibition of gp41 N43K mutant-mediated T20-resistant HIV1 NL4-3 viral infection in Ghost (3)X4/R5 cells to IC50 for inhibition of gp41-mediated HIV1 NL4-3 infection in Ghost (3)X4/R5 cells. The class given is cell-based.
Series [17] relates to Human immunodeficiency virus 1. Put plainly: Resistance index, ratio of IC50 for inhibition of gp41 I37T mutant-mediated T20-resistant HIV1 NL4-3 viral infection in Ghost (3)X4/R5 cells to IC50 for inhibition of gp41-mediated HIV1 NL4-3 infection in Ghost (3)X4/R5 cells. The series is classed as cell-based.
The test system of series [18] is Human immunodeficiency virus 1. Put plainly: Resistance index, ratio of IC50 for inhibition of gp41 Q40H mutant-mediated T20-resistant HIV1 NL4-3 viral infection in Ghost (3)X4/R5 cells to IC50 for inhibition of gp41-mediated HIV1 NL4-3 infection in Ghost (3)X4/R5 cells. The series is classed as cell-based.
Series [19] concerns Human immunodeficiency virus 1. The experiment in a line: Resistance index, ratio of IC50 for inhibition of gp41 V38A/N42T double mutant-mediated T20-resistant HIV1 NL4-3 viral infection in Ghost (3)X4/R5 cells to IC50 for inhibition of gp41-mediated HIV1 NL4-3 infection in Ghost (3)X4/R5 cells. The class given is cell-based.

Take `CC[C@H](C)[C@H](NC(=O)[C@H](CCCCN)NC(=O)[C@H](CCCCN)NC(=O)[C@H](CC(=O)O)NC(=O)[C@H](Cc1c[nH]c2ccccc12)NC(=O)[C@H](CCC(=O)O)NC(=O)[C@H](CCC(=O)O)NC(=O)[C@H](Cc1c[nH]c2ccccc12)NC(=O)[C@@H](NC(=O)[C@H](CCSC)NC(C)=O)[C@@H](C)O)C(=O)N[C@@H](CCC(=O)O)C(=O)N[C@@H](CCC(=O)O)C(=O)N[C@@H](Cc1ccc(O)cc1)C(=O)N[C@H](C(=O)N[C@@]1(C)CCC/C=C\CCC[C@@](C)(C(=O)N[C@@H](CC(C)C)C(=O)N[C@H](C(=O)N[C@@H](CCCCN)C(=O)N[C@@H](CCCCN)C(=O)N[C@@H](CO)C(N)=O)[C@@H](C)CC)NC(=O)[C@H](CCC(=O)O)NC(=O)[C@H]([C@@H](C)CC)NC(=O)[C@H](CCCCN)NC1=O)[C@@H](C)O` (Ac-MTWEEWDKKIEEYT[S5]KIE[S5]LIKKS-NH2; staple (Z) 15-19): the IC50 in series [1] was 8.7 nM; in series [2], 14.4 nM; in series [3], 14 nM; in series [4], 27.7 nM; in series [6] it was 10.4 nM; in [7], 8.8 nM. Also, the IC50 in [8] stood at 71.7 nM; in series [9], 0.5 nM; in series [10], 82.3 nM. The half-life at 25 µM in series [5] was 495 min.

With `CC[C@H](C)[C@H](NC(=O)[C@H](CC(C)C)NC(=O)[C@H](CCC(=O)O)NC(=O)[C@H](CCC(=O)O)NC(=O)[C@@H](NC(=O)[C@H](CCCCN)NC(=O)[C@H](CCCCN)NC(=O)[C@@H](NC(=O)[C@H](Cc1ccc(O)cc1)NC(=O)[C@]1(C)CCC/C=C\CCC[C@](C)(NC(=O)[C@H](CC(=O)O)NC(=O)[C@H](Cc2c[nH]c3ccccc23)NC(=O)[C@H](CCC(=O)O)NC(=O)[C@H](CCC(=O)O)NC(=O)[C@H](Cc2c[nH]c3ccccc23)NC(=O)[C@@H](NC(=O)[C@H](CCSC)NC(C)=O)[C@@H](C)O)C(=O)N[C@@H](CCCCN)C(=O)N[C@@H]([C@@H](C)CC)C(=O)N[C@@H](CCC(=O)O)C(=O)N1)[C@@H](C)O)[C@@H](C)CC)C(=O)N[C@@H](CCCCN)C(=O)N[C@@H](CCCCN)C(=O)N[C@@H](CO)C(N)=O` (Ac-MTWEEWD[S5]KIE[S5]YTKKIEELIKKS-NH2; staple (Z) 8-12), the IC50 turned out to be 8.6 nM in series [1]; 3.3 nM in series [2]; 3.3 nM in series [3]; 6.8 nM in [4]; 12.5 nM in [6]; 7.2 nM in series [7]. For the same compound, the results for the IC50 in series [8], in series [9] and in series [10] were 16.2 nM, 0.4 nM and 20.3 nM, respectively. Also, the half-life at 25 µM in [5] came to 705 min.

Regarding `CC[C@H](C)[C@H](NC(=O)[C@H](CC(C)C)NC(=O)[C@]1(C)CCC/C=C\CCC[C@](C)(NC(=O)[C@@H](NC(=O)[C@H](Cc2ccc(O)cc2)NC(=O)[C@]2(C)CCC/C=C\CCC[C@](C)(NC(=O)[C@H](CC(=O)O)NC(=O)[C@H](Cc3c[nH]c4ccccc34)NC(=O)[C@H](CCC(=O)O)NC(=O)[C@H](CCC(=O)O)NC(=O)[C@H](Cc3c[nH]c4ccccc34)NC(=O)[C@@H](NC(=O)[C@H](CCSC)NC(C)=O)[C@@H](C)O)C(=O)N[C@@H](CCCCN)C(=O)N[C@@H]([C@@H](C)CC)C(=O)N[C@@H](CCC(=O)O)C(=O)N2)[C@@H](C)O)C(=O)N[C@@H](CCCCN)C(=O)N[C@@H]([C@@H](C)CC)C(=O)N[C@@H](CCC(=O)O)C(=O)N1)C(=O)N[C@@H](CCCCN)C(=O)N[C@@H](CCCCN)C(=O)N[C@@H](CO)C(N)=O` (Ac-MTWEEWD[S5]KIE[S5]YT[S5]KIE[S5]LIKKS-NH2; staple (Z) 8-12, 15-19), the IC50 in series [1] was 0.6 nM; in series [2], 1 nM; in series [3] it was 1.8 nM; in series [4] it was 3.6 nM; in series [6], 1.2 nM; in series [7], 2.6 nM. For the same compound, the IC50 worked out at 7.7 nM in series [8], 0.05 nM in series [9] and 5.3 nM in series [10]. The Ratio IC50 in series [11] was determined as 1.4; in series [12], 0.8; in series [13], 2.1; in [14] it was 2.2; in series [15], 1; in series [16], 3.3. The values for the Ratio IC50 in series [17], in series [18] and in series [19] were 1.6, 1.1 and 0.5, respectively. Also, the half-life at 25 µM in [5] is 3660 min.

Regarding Ac-MTWEEWDKKIEEYTKKIEELIKKS-NH2, the IC50 came to 7.3 nM in series [1]; 2.9 nM in series [2]; 7.5 nM in series [3]; 35 nM in [4]; 10.3 nM in series [6]; 5.9 nM in [7]. The IC50 in series [8] was found to be 22.3 nM; in series [9], 2.4 nM; in [10], 12.9 nM. Moreover, the Ratio IC50 stood at 2.3 in series [11]; 1.5 in [12]; 3.4 in [13]; 13 in series [14]; 2.3 in [15]; 19 in series [16]. Further, the Ratio IC50 in series [17] worked out at 2.6; in [18], 1.1; in [19], 1.2. In [5], the half-life at 25 µM turned out to be 125 min.
